Experimental data published in ChEMBL document CHEMBL4689842, “EUbOPEN Chemogenomics Library wave 1” (2021).
Values joined by “and” are separate entries in the source; they are usually repeats but may differ in a detail not shown here. Equal entries are not always repeated.

How the values were obtained:
Format in all cases: toxicity, cell-based
Fibroblast [1] = assay: Multiplex assay against human fibroblast
Outline: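 Values for tubulin, mitochondrial-mass and membrane-permeability phenotypes are per cents of cells with healthy nuclei. These cells were identified by CellPathfinder machine-learning gating of live cells that had been stained at seeding with Hoechst33342, BioTracker Green Microtubule Cytoskeleton Dye, MitoTracker Red and Annexin V Alexa Fluor 680 and imaged on a CQ1 microscope at 37°C and 5% CO2 after compound addition. The gating first set Hoechst high-intensity objects apart from normal cells, then split normal cells into healthy, pyknosed or fragmented nuclei, and pyknosed cells into mitotic or apoptotic.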

Fibroblast [2] = assay: Incucyte cell viability with human fibroblast; conditions: 10 µM, compound concentration 10 uM; further: filed as whole numbers so only -1 and 0 and 1 occur
U2OS = assay: Incucyte cell viability with U2OS; conditions: human, 10 µM, compound concentration 10 uM; further: filed as whole numbers so only -1 and 0 and 1 occur
[3] = 12 h, 1 µM, compound concentration 1 uM, replicate 1
[4] = 12 h, 1 µM, compound concentration 1 uM, replicate 2
[5] = 12 h, 10 µM, compound concentration 10 uM, replicate 1
[6] = 12 h, 10 µM, compound concentration 10 uM, replicate 2
[7] = 24 h, 1 µM, compound concentration 1 uM, replicate 1
[8] = 24 h, 1 µM, compound concentration 1 uM, replicate 2
[9] = 24 h, 10 µM, compound concentration 10 uM, replicate 1
[10] = 24 h, 10 µM, compound concentration 10 uM, replicate 2
[11] = 48 h, 10 µM, compound concentration 10 uM, replicate 1
[12] = 48 h, 10 µM, compound concentration 10 uM, replicate 2
[13] = 12 h, replicate number 1, timepoint 12 hours
[14] = 18 h, replicate number 1, timepoint 18 hours
[15] = 24 h, replicate number 1, timepoint 24 hours

Cc1c(Nc2ccc(S(=O)(=O)N3CCN(C)CC3)cc2F)nc2ccc(-c3cnn(C4CC4)c3)cn2c1=O
Population Apoptotic (%) (Fibroblast [1]; [3]): 66%
Population Fragmented Nuclei (%) (Fibroblast [1]; [3]): 29%
Population Healthy Nuclei (%) (Fibroblast [1]; [3]): 57%
Population Hoechst High Intensity Objects (%) (Fibroblast [1]; [3]): 11%
Population Membrane Permeable-Phenotype (%) (Fibroblast [1]; [3]): 9%
Population Mitochondria Different-Phenotype (%) (Fibroblast [1]; [3]): 4%
Population Mitotic Cells (%) (Fibroblast [1]; [3]): 33%
Population Normal (%) (Fibroblast [1]; [3]): 88%
Population Pyknosed Nuclei (%) (Fibroblast [1]; [3]): 12%
Population Tubulin-Different-Phenotype (%) (Fibroblast [1]; [3]): 4%
Total Cell Count (Fibroblast [1]; [3]): 222
Population Apoptotic (%) (Fibroblast [1]; [4]): 50%
Population Fragmented Nuclei (%) (Fibroblast [1]; [4]): 49%
Population Healthy Nuclei (%) (Fibroblast [1]; [4]): 40%
Population Hoechst High Intensity Objects (%) (Fibroblast [1]; [4]): 24%
Population Membrane Permeable-Phenotype (%) (Fibroblast [1]; [4]): 0%
Population Mitochondria Different-Phenotype (%) (Fibroblast [1]; [4]): 0%
Population Mitotic Cells (%) (Fibroblast [1]; [4]): 50%
Population Normal (%) (Fibroblast [1]; [4]): 75%
Population Pyknosed Nuclei (%) (Fibroblast [1]; [4]): 10%
Population Tubulin-Different-Phenotype (%) (Fibroblast [1]; [4]): 0%
Total Cell Count (Fibroblast [1]; [4]): 73
Population Apoptotic (%) (Fibroblast [1]; [5]): 67% and 50%
Population Fragmented Nuclei (%) (Fibroblast [1]; [5]): 32% and 29%
Population Healthy Nuclei (%) (Fibroblast [1]; [5]): 39% and 54%
Population Hoechst High Intensity Objects (%) (Fibroblast [1]; [5]): 45% and 41%
Population Membrane Permeable-Phenotype (%) (Fibroblast [1]; [5]): 19% and 13%
Population Mitochondria Different-Phenotype (%) (Fibroblast [1]; [5]): 3% and 4%
Population Mitotic Cells (%) (Fibroblast [1]; [5]): 32% and 50%
Population Normal (%) (Fibroblast [1]; [5]): 54% and 58%
Population Pyknosed Nuclei (%) (Fibroblast [1]; [5]): 27% and 16%
Population Tubulin-Different-Phenotype (%) (Fibroblast [1]; [5]): 30% and 20%
Total Cell Count (Fibroblast [1]; [5]): 373 and 542
Population Apoptotic (%) (Fibroblast [1]; [6]): 78% and 64%
Population Fragmented Nuclei (%) (Fibroblast [1]; [6]): 34% and 56%
Population Healthy Nuclei (%) (Fibroblast [1]; [6]): 42%
Population Hoechst High Intensity Objects (%) (Fibroblast [1]; [6]): 79% and 58%
Population Membrane Permeable-Phenotype (%) (Fibroblast [1]; [6]): 11% and 8%
Population Mitotic Cells (%) (Fibroblast [1]; [6]): 21% and 35%
Population Normal (%) (Fibroblast [1]; [6]): 20% and 41%
Population Tubulin-Different-Phenotype (%) (Fibroblast [1]; [6]): 6% and 8%
Population Apoptotic (%) (Fibroblast [1]; [7]): 85%
Population Fragmented Nuclei (%) (Fibroblast [1]; [7]): 26%
Population Healthy Nuclei (%) (Fibroblast [1]; [7]): 60%
Population Hoechst High Intensity Objects (%) (Fibroblast [1]; [7]): 12%
Population Membrane Permeable-Phenotype (%) (Fibroblast [1]; [7]): 5%
Population Mitochondria Different-Phenotype (%) (Fibroblast [1]; [7]): 2%
Population Mitotic Cells (%) (Fibroblast [1]; [7]): 14%
Population Normal (%) (Fibroblast [1]; [7]): 87%
Population Pyknosed Nuclei (%) (Fibroblast [1]; [7]): 13%
Population Tubulin-Different-Phenotype (%) (Fibroblast [1]; [7]): 4%
Total Cell Count (Fibroblast [1]; [7]): 230
Population Apoptotic (%) (Fibroblast [1]; [8]): 80%
Population Fragmented Nuclei (%) (Fibroblast [1]; [8]): 58%
Population Healthy Nuclei (%) (Fibroblast [1]; [8]): 34%
Population Hoechst High Intensity Objects (%) (Fibroblast [1]; [8]): 20%
Population Membrane Permeable-Phenotype (%) (Fibroblast [1]; [8]): 8%
Population Mitochondria Different-Phenotype (%) (Fibroblast [1]; [8]): 12%
Population Mitotic Cells (%) (Fibroblast [1]; [8]): 20%
Population Normal (%) (Fibroblast [1]; [8]): 79%
Population Pyknosed Nuclei (%) (Fibroblast [1]; [8]): 6%
Population Tubulin-Different-Phenotype (%) (Fibroblast [1]; [8]): 8%
Total Cell Count (Fibroblast [1]; [8]): 91
Population Apoptotic (%) (Fibroblast [1]; [9]): 46% and 54%
Population Fragmented Nuclei (%) (Fibroblast [1]; [9]): 40% and 29%
Population Healthy Nuclei (%) (Fibroblast [1]; [9]): 46% and 57%
Population Hoechst High Intensity Objects (%) (Fibroblast [1]; [9]): 42% and 34%
Population Membrane Permeable-Phenotype (%) (Fibroblast [1]; [9]): 21%
Population Mitotic Cells (%) (Fibroblast [1]; [9]): 53% and 45%
Population Normal (%) (Fibroblast [1]; [9]): 57% and 65%
Population Pyknosed Nuclei (%) (Fibroblast [1]; [9]): 13%
Population Tubulin-Different-Phenotype (%) (Fibroblast [1]; [9]): 37% and 21%
Total Cell Count (Fibroblast [1]; [9]): 395 and 524
Population Apoptotic (%) (Fibroblast [1]; [10]): 60% and 68%
Population Fragmented Nuclei (%) (Fibroblast [1]; [10]): 58% and 33%
Population Healthy Nuclei (%) (Fibroblast [1]; [10]): 37% and 44%
Population Hoechst High Intensity Objects (%) (Fibroblast [1]; [10]): 58% and 77%
Population Membrane Permeable-Phenotype (%) (Fibroblast [1]; [10]): 13% and 9%
Population Mitochondria Different-Phenotype (%) (Fibroblast [1]; [10]): 23% and 0%
Population Mitotic Cells (%) (Fibroblast [1]; [10]): 40% and 31%
Population Normal (%) (Fibroblast [1]; [10]): 41% and 22%
Population Apoptotic (%) (Fibroblast [1]; [11]): 57%
Population Fragmented Nuclei (%) (Fibroblast [1]; [11]): 39%
Population Healthy Nuclei (%) (Fibroblast [1]; [11]): 47%
Population Hoechst High Intensity Objects (%) (Fibroblast [1]; [11]): 43%
Population Membrane Permeable-Phenotype (%) (Fibroblast [1]; [11]): 14%
Population Mitochondria Different-Phenotype (%) (Fibroblast [1]; [11]): 1%
Population Mitotic Cells (%) (Fibroblast [1]; [11]): 42%
Population Normal (%) (Fibroblast [1]; [11]): 56%
Population Pyknosed Nuclei (%) (Fibroblast [1]; [11]): 13%
Population Tubulin-Different-Phenotype (%) (Fibroblast [1]; [11]): 31%
Total Cell Count (Fibroblast [1]; [11]): 344
Population Apoptotic (%) (Fibroblast [1]; [12]): 60%
Population Healthy Nuclei (%) (Fibroblast [1]; [12]): 57%
Population Hoechst High Intensity Objects (%) (Fibroblast [1]; [12]): 19%
Population Membrane Permeable-Phenotype (%) (Fibroblast [1]; [12]): 16%
Population Mitotic Cells (%) (Fibroblast [1]; [12]): 40%
Population Normal (%) (Fibroblast [1]; [12]): 80%
Population Pyknosed Nuclei (%) (Fibroblast [1]; [12]): 3%
Population Tubulin-Different-Phenotype (%) (Fibroblast [1]; [12]): 24%
Total Cell Count (Fibroblast [1]; [12]): 159
Growth Rate (Fibroblast [2]; 0 h, replicate number 1, timepoint 0 hours): 0
Growth Rate (Fibroblast [2]; [13]): 1
Growth Rate (Fibroblast [2]; [14]): 1
Growth Rate (Fibroblast [2]; [15]): 1
Growth Rate (U2OS; 0 h, replicate number 2, timepoint 0 hours): 0
Growth Rate (U2OS; 6 h, replicate number 1, timepoint 6 hours): 1
Growth Rate (U2OS; [13]): 0
Growth Rate (U2OS; [14]): 0
Growth Rate (U2OS; 18 h, replicate number 2, timepoint 18 hours): 1
Growth Rate (U2OS; [15]): 0
Growth Rate (U2OS; 24 h, replicate number 2, timepoint 24 hours): 1
